ChEMBL document CHEMBL1148704, “First total synthesis of protoapigenone and its analogues as potent cytotoxic agents” (J Med Chem, 2007)

Assays:
[1] = Cytotoxicity against human Hep3B cells after 72 hrs by MTT colorimetric method; assay type: functional, cell-based, Hep 3B2
Procedure, shortened: (§1)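 Cell lines from ATCC, grown in RPMI-1640 with 10% FBS, 100 U/mL penicillin and 100 µg/mL streptomycin at 37 °C, humidified 5% CO₂. Seeded at 5000-10000 cells/well, treated on day two for 72 h. Attached cells then given MTT (0.5 mg/mL, 1 h), formazan solubilized in DMSO, colorimetric readout. IC₅₀ values reported.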

MCF7 = assay: Cytotoxicity against human MCF7 cells after 72 hrs by MTT colorimetric method; assay type: functional, cell-based; conditions: MCF7, 72 h; procedure, shortened: as §1
MDA-MB-231 = assay: Cytotoxicity against human MDA-MB-231 cells after 72 hrs by MTT colorimetric method; assay type: functional, cell-based; conditions: MDA-MB-231, 72 h; procedure, shortened: as §1
HepG2 = assay: Cytotoxicity against human HepG2 cells after 72 hrs by MTT colorimetric method; assay type: functional, cell-based; conditions: HepG2, 72 h
A549 = assay: Cytotoxicity against human A549 cells after 72 hrs by MTT colorimetric method; assay type: functional, cell-based; conditions: A549, 72 h; procedure, shortened: as §1

COc1cc(O)c2c(=O)cc(C3(O)C=CC(=O)C=C3)oc2c1
IC50 [1]: 670 nM
IC50 (MCF7): 1700 nM
IC50 (MDA-MB-231): 430 nM
IC50 (HepG2): 570 nM
IC50 (A549): 3100 nM

O=C1C=CC(O)(c2cc(=O)c3c(ccc4ccccc43)o2)C=C1
IC50 [1]: 300 nM
IC50 (MCF7): 660 nM
IC50 (MDA-MB-231): 390 nM
IC50 (HepG2): 3550 nM
IC50 (A549): 1810 nM

COC1(c2cc(=O)c3c(ccc4ccccc43)o2)C=CC(=O)C=C1
IC50 [1]: 1100 nM
IC50 (MCF7): 2700 nM
IC50 (MDA-MB-231): 1160 nM
IC50 (HepG2): 9940 nM
IC50 (A549): 25800 nM

COc1cc(OC)c2c(=O)cc(C3(O)C=CC(=O)C=C3)oc2c1
IC50 [1]: 670 nM
IC50 (MCF7): 1210 nM
IC50 (MDA-MB-231): 540 nM
IC50 (HepG2): 5030 nM
IC50 (A549): 1270 nM

O=C1C=CC(O)(c2cc(=O)c3ccccc3o2)C=C1
IC50 [1]: 1260 nM
IC50 (MCF7): 1730 nM
IC50 (MDA-MB-231): 710 nM
IC50 (HepG2): 6730 nM
IC50 (A549): 5240 nM

O=C1C=CC(O)(c2cc(=O)c3c(O)cccc3o2)C=C1
IC50 [1]: 1300 nM
IC50 (MCF7): 3440 nM
IC50 (MDA-MB-231): 670 nM
IC50 (HepG2): 4960 nM
IC50 (A549): 5070 nM

COC1(c2cc(=O)c3c(O)cccc3o2)C=CC(=O)C=C1
IC50 [1]: 2320 nM
IC50 (MCF7): 5460 nM
IC50 (MDA-MB-231): 1900 nM
IC50 (HepG2): 26900 nM
IC50 (A549): 57600 nM

COc1cc(OC)c2c(=O)cc(C3(OC)C=CC(=O)C=C3)oc2c1
IC50 [1]: 3780 nM
IC50 (MCF7): 4210 nM
IC50 (MDA-MB-231): 4700 nM
IC50 (HepG2): 27000 nM
IC50 (A549): > 61000 nM

COC1(c2cc(=O)c3ccccc3o2)C=CC(=O)C=C1
IC50 [1]: 5410 nM
IC50 (MCF7): 7990 nM
IC50 (MDA-MB-231): 5490 nM
IC50 (HepG2): 40900 nM
IC50 (A549): > 74600 nM

COC1(c2cc(=O)c3ccc4ccccc4c3o2)C=CC(=O)C=C1
IC50 [1]: 600 nM
IC50 (MCF7): 2960 nM
IC50 (MDA-MB-231): 1070 nM
IC50 (HepG2): 14400 nM
IC50 (A549): 28300 nM

COCOc1cc(O)c2c(=O)cc(C3(O)C=CC(=O)C=C3)oc2c1
IC50 [1]: 2390 nM
IC50 (MCF7): 5240 nM
IC50 (MDA-MB-231): 1730 nM
IC50 (HepG2): 15600 nM
IC50 (A549): 24600 nM

COc1cccc2c1C(=O)c1c(O)c3c(c(O)c1C2=O)C[C@@](O)(C(=O)CO)C[C@@H]3O[C@H]1C[C@H](N)[C@H](O)[C@H](C)O1 [DOXORUBICIN]
IC50 [1]: 620 nM
IC50 (MCF7): 740 nM
IC50 (MDA-MB-231): 140 nM
IC50 (A549): 360 nM

O=C1C=CC(O)(c2cc(=O)c3c(O)cc(O)cc3o2)C=C1 [PROTOAPIGENONE]
IC50 [1]: 2270 nM
IC50 (MCF7): 3740 nM
IC50 (MDA-MB-231): 1430 nM
IC50 (HepG2): 8110 nM
IC50 (A549): 13800 nM
